system: Rattus norvegicus; experiment: Antihypertensive activity in Norwegian albino rat assessed as inhibition of DOCA salt-induced systolic blood pressure at 10 mg/kg, po after 15 mins by non-invasive tail-cuff method; type: functional; conditions: Artery, 0.25 h

Structure (SMILES) | inhibition in vivo at 10 mg/kg [%]
CCOC(=O)C1=C(C)NC(OC)N(CC(=O)c2ccc(Cl)cc2)C1c1ccc(O)cc1 (stereo not given) | 1
CCOC(=O)C1=C(C)NC(OC)N(CC(=O)c2ccccc2)C1c1ccc(C)cc1 (stereo not given) | 0.59

system: Rattus norvegicus; experiment: Antihypertensive activity in Norwegian albino rat assessed as inhibition of DOCA salt-induced systolic blood pressure at 10 mg/kg, po after 180 mins by non-invasive tail-cuff method; type: functional; conditions: Artery, 3 h
In short: (§1)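 Male rats (200–250 g), uninephrectomized under pentobarbital (50 mg/kg i.p.); one week later DOCA s.c. 30–50 mg/kg/week, with 1% w/v NaCl in drinking water. Groups of six, trained in restrainer, tail warmed at 33–34 °C. Compound in 0.5% CMC, 10 mg/kg orally. Systolic pressure read by tail-cuff before dosing and from 1 h after; three readings averaged. ANOVA.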

Structure (SMILES) | inhibition in vivo at 10 mg/kg [%]
CCOC(=O)C1=C(C)NC(OC)N(CC(=O)c2ccc(Cl)cc2)C1c1ccc(O)cc1 (stereo not given) | 28.4
CCOC(=O)C1=C(C)NC(OC)N(CC(=O)c2ccccc2)C1c1ccc(C)cc1 (stereo not given) | 28

system: Rattus norvegicus; experiment: Antihypertensive activity in Norwegian albino rat assessed as inhibition of DOCA salt-induced systolic blood pressure at 10 mg/kg, po after 60 mins by non-invasive tail-cuff method; type: functional; conditions: Artery, 1 h; in short: as §1

Structure (SMILES) | inhibition in vivo at 10 mg/kg [%]
CCOC(=O)C1=C(C)NC(OC)N(CC(=O)c2ccc(Cl)cc2)C1c1ccc(O)cc1 (stereo not given) | 15.1
CCOC(=O)C1=C(C)NC(OC)N(CC(=O)c2ccccc2)C1c1ccc(C)cc1 (stereo not given) | 13.7

system: Rattus norvegicus; experiment: Antiinflammatory activity in Norwegian albino rat assessed as inhibition of carrageenan-induced paw edema at 100 mg/kg, po after administered 60 mins prior to carrageenan-challenge measured after 5 hrs; type: functional; conditions: not given
In short: (§2)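 Compound given orally as 100 mg/kg suspension in 0.5% CMC. 60 min later, carrageenan injected sub-plantar into the left hind paw. Paw volume measured within 30 s of injection, then at 1–5 h. % inhibition = [1−(Dt/Dc)]×100, where Dt and Dc are mean relative paw-volume changes in test and control. ANOVA.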

Structure (SMILES) | inhibition in vivo at 100 mg/kg [%]
CCOC(=O)C1=C(C)NC(OC)N(CC(=O)c2ccc(Cl)cc2)C1c1ccc(O)cc1 (stereo not given) | 42
CCOC(=O)C1=C(C)NC(OC)N(CC(=O)c2ccccc2)C1c1ccc(C)cc1 (stereo not given) | 38.9

system: Rattus norvegicus; experiment: Antihypertensive activity in Norwegian albino rat assessed as inhibition of DOCA salt-induced systolic blood pressure at 10 mg/kg, po after 300 mins by non-invasive tail-cuff method; type: functional; conditions: Artery, 5 h; in short: as §1

Structure (SMILES) | inhibition in vivo at 10 mg/kg [%]
CCOC(=O)C1=C(C)NC(OC)N(CC(=O)c2ccc(Cl)cc2)C1c1ccc(O)cc1 (stereo not given) | 39.6
CCOC(=O)C1=C(C)NC(OC)N(CC(=O)c2ccccc2)C1c1ccc(C)cc1 (stereo not given) | 38.3

system: Rattus norvegicus; experiment: Antihypertensive activity in Norwegian albino rat assessed as inhibition of DOCA salt-induced systolic blood pressure at 10 mg/kg, po after 480 mins by non-invasive tail-cuff method; type: functional; conditions: Artery, 8 h; in short: as §1

Structure (SMILES) | inhibition in vivo at 10 mg/kg [%]
CCOC(=O)C1=C(C)NC(OC)N(CC(=O)c2ccc(Cl)cc2)C1c1ccc(O)cc1 (stereo not given) | 45.5
CCOC(=O)C1=C(C)NC(OC)N(CC(=O)c2ccccc2)C1c1ccc(C)cc1 (stereo not given) | 45.5

system: Rattus norvegicus; experiment: Antihypertensive activity in Norwegian albino rat assessed as inhibition of DOCA salt-induced diastolic blood pressure at 10 mg/kg, po after 180 mins by invasive carotid artery cannulation method; type: functional; conditions: 3 h
In short: (§3)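 Male rats (200–250 g), uninephrectomized and given DOCA s.c. (30–50 mg/kg/week) with 1% NaCl drinking water. Anesthetized with pentobarbital (35 mg/kg i.p.); left carotid artery cannulated and exteriorized. After recovery and a baseline reading, compound given orally by feeding needle. Diastolic pressure recorded via transducer at 15, 30, 60, 120 and 180 min. Mean ± S.E.M.; repeated-measures ANOVA.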

Structure (SMILES) | inhibition in vivo at 10 mg/kg [%]
CCOC(=O)C1=C(C)NC(OC)N(CC(=O)c2ccc(Cl)cc2)C1c1ccc(O)cc1 (stereo not given) | 38.3
CCOC(=O)C1=C(C)NC(OC)N(CC(=O)c2ccccc2)C1c1ccc(C)cc1 (stereo not given) | 35.5

system: Rattus norvegicus; experiment: Antihypertensive activity in Norwegian albino rat assessed as inhibition of DOCA salt-induced diastolic blood pressure at 10 mg/kg, po after 30 mins by invasive carotid artery cannulation method; type: functional; conditions: 0.5 h; in short: as §3

Structure (SMILES) | inhibition in vivo at 10 mg/kg [%]
CCOC(=O)C1=C(C)NC(OC)N(CC(=O)c2ccc(Cl)cc2)C1c1ccc(O)cc1 (stereo not given) | 10.3
CCOC(=O)C1=C(C)NC(OC)N(CC(=O)c2ccccc2)C1c1ccc(C)cc1 (stereo not given) | 9.79

system: Rattus norvegicus; experiment: Antiinflammatory activity in Norwegian albino rat assessed as inhibition of carrageenan-induced paw edema at 100 mg/kg, po after administered 60 mins prior to carrageenan-challenge measured after 3 hrs; type: functional; conditions: not given; in short: as §2

Structure (SMILES) | inhibition in vivo at 100 mg/kg [%]
CCOC(=O)C1=C(C)NC(OC)N(CC(=O)c2ccc(Cl)cc2)C1c1ccc(O)cc1 (stereo not given) | 38.8
CCOC(=O)C1=C(C)NC(OC)N(CC(=O)c2ccccc2)C1c1ccc(C)cc1 (stereo not given) | 37.9

system: Mus musculus; experiment: Analgesic activity against acetic acid-induced writhing in Swiss albino mouse assessed as protection at 20 mg/kg, po; type: functional; conditions: not given
In short: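 Swiss albino mice (25–30 g), six per group, habituated 30 min individually in the test cage. Compound in 1% CMC given p.o. at 20 mg/kg. 1 h later, acetic acid injected i.p.; writhes (arching of back, body elongation, hind-limb extension) counted 5–15 min after injection. % inhibition = (n−n′)/n×100, where n and n′ are mean writhes in control and test.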

Structure (SMILES) | Activity [%]
CCOC(=O)C1=C(C)NC(OC)N(CC(=O)c2ccc(Cl)cc2)C1c1ccc(O)cc1 (stereo not given) | 45.66

system: Rattus norvegicus; experiment: Antihypertensive activity in Norwegian albino rat assessed as inhibition of DOCA salt-induced diastolic blood pressure at 10 mg/kg, po after 15 mins by invasive carotid artery cannulation method; type: functional; conditions: 0.25 h; in short: as §3

Structure (SMILES) | inhibition in vivo at 10 mg/kg [%]
CCOC(=O)C1=C(C)NC(OC)N(CC(=O)c2ccc(Cl)cc2)C1c1ccc(O)cc1 (stereo not given) | 1.43
CCOC(=O)C1=C(C)NC(OC)N(CC(=O)c2ccccc2)C1c1ccc(C)cc1 (stereo not given) | 2.2

system: Rattus norvegicus; experiment: Antihypertensive activity in Norwegian albino rat assessed as inhibition of DOCA salt-induced systolic blood pressure at 10 mg/kg, po after 420 mins by non-invasive tail-cuff method; type: functional; conditions: Artery, 7 h; in short: as §1

Structure (SMILES) | inhibition in vivo at 10 mg/kg [%]
CCOC(=O)C1=C(C)NC(OC)N(CC(=O)c2ccc(Cl)cc2)C1c1ccc(O)cc1 (stereo not given) | 44
CCOC(=O)C1=C(C)NC(OC)N(CC(=O)c2ccccc2)C1c1ccc(C)cc1 (stereo not given) | 44

system: Rattus norvegicus; experiment: Gastrointestinal toxicity in albino rat assessed as ulcerogenic index at 50 mg/kg, po; type: organism-based; parameters: dose 50 mg/kg, route oral; conditions: in vivo
In short: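 Albino rats (150–200 g), six per group, food but not water withheld 24 h. Compound given p.o. at 50 mg/kg; controls received 1% methyl cellulose. Rats fed 17 h, then killed; stomach opened along greater curvature and examined under 4× magnifier. Lesions scored as large (>2 mm), small (1–2 mm) or punctiform (<1 mm). Severity index = treated mean score minus control mean score.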

Structure (SMILES) | UI
CCOC(=O)C1=C(C)NC(OC)N(CC(=O)c2ccc(Cl)cc2)C1c1ccc(O)cc1 (stereo not given) | 0.45

system: Rattus norvegicus; experiment: Antiinflammatory activity in Norwegian albino rat assessed as inhibition of carrageenan-induced paw edema at 100 mg/kg, po after administered 60 mins prior to carrageenan-challenge measured after 1 hr; type: functional; conditions: not given; in short: as §2

Structure (SMILES) | inhibition in vivo at 100 mg/kg [%]
CCOC(=O)C1=C(C)NC(OC)N(CC(=O)c2ccc(Cl)cc2)C1c1ccc(O)cc1 (stereo not given) | 36.6
CCOC(=O)C1=C(C)NC(OC)N(CC(=O)c2ccccc2)C1c1ccc(C)cc1 (stereo not given) | 37.8

system: Rattus norvegicus; experiment: Antihypertensive activity in Norwegian albino rat assessed as inhibition of DOCA salt-induced systolic blood pressure at 10 mg/kg, po after 240 mins by non-invasive tail-cuff method; type: functional; conditions: Artery, 4 h; in short: as §1

Structure (SMILES) | inhibition in vivo at 10 mg/kg [%]
CCOC(=O)C1=C(C)NC(OC)N(CC(=O)c2ccc(Cl)cc2)C1c1ccc(O)cc1 (stereo not given) | 36.7
CCOC(=O)C1=C(C)NC(OC)N(CC(=O)c2ccccc2)C1c1ccc(C)cc1 (stereo not given) | 36.8

system: Rattus norvegicus; experiment: Antihypertensive activity in Norwegian albino rat assessed as inhibition of DOCA salt-induced diastolic blood pressure at 10 mg/kg, po after 60 mins by invasive carotid artery cannulation method; type: functional; conditions: 1 h; in short: as §3

Structure (SMILES) | inhibition in vivo at 10 mg/kg [%]
CCOC(=O)C1=C(C)NC(OC)N(CC(=O)c2ccc(Cl)cc2)C1c1ccc(O)cc1 (stereo not given) | 22.5
CCOC(=O)C1=C(C)NC(OC)N(CC(=O)c2ccccc2)C1c1ccc(C)cc1 (stereo not given) | 23.1

system: Rattus norvegicus; experiment: Antihypertensive activity in Norwegian albino rat assessed as inhibition of DOCA salt-induced diastolic blood pressure at 10 mg/kg, po after 240 mins by invasive carotid artery cannulation method; type: functional; conditions: 4 h

Structure (SMILES) | inhibition in vivo at 10 mg/kg [%]
CCOC(=O)C1=C(C)NC(OC)N(CC(=O)c2ccc(Cl)cc2)C1c1ccc(O)cc1 (stereo not given) | 47.8
CCOC(=O)C1=C(C)NC(OC)N(CC(=O)c2ccccc2)C1c1ccc(C)cc1 (stereo not given) | 48.7

system: Rattus norvegicus; experiment: Antihypertensive activity in Norwegian albino rat assessed as inhibition of DOCA salt-induced diastolic blood pressure at 10 mg/kg, po after 120 mins by invasive carotid artery cannulation method; type: functional; conditions: 2 h; in short: as §3

Structure (SMILES) | inhibition in vivo at 10 mg/kg [%]
CCOC(=O)C1=C(C)NC(OC)N(CC(=O)c2ccc(Cl)cc2)C1c1ccc(O)cc1 (stereo not given) | 30.1
CCOC(=O)C1=C(C)NC(OC)N(CC(=O)c2ccccc2)C1c1ccc(C)cc1 (stereo not given) | 30.6

system: Rattus norvegicus; experiment: Antihypertensive activity in Norwegian albino rat assessed as inhibition of DOCA salt-induced systolic blood pressure at 10 mg/kg, po after 30 mins by non-invasive tail-cuff method; type: functional; conditions: Artery, 0.5 h

Structure (SMILES) | inhibition in vivo at 10 mg/kg [%]
CCOC(=O)C1=C(C)NC(OC)N(CC(=O)c2ccc(Cl)cc2)C1c1ccc(O)cc1 (stereo not given) | 6.36
CCOC(=O)C1=C(C)NC(OC)N(CC(=O)c2ccccc2)C1c1ccc(C)cc1 (stereo not given) | 1.87

system: Rattus norvegicus; experiment: Antihypertensive activity in Norwegian albino rat assessed as inhibition of DOCA salt-induced systolic blood pressure at 10 mg/kg, po after 360 mins by non-invasive tail-cuff method; type: functional; conditions: Artery, 6 h; in short: as §1

Structure (SMILES) | inhibition in vivo at 10 mg/kg [%]
CCOC(=O)C1=C(C)NC(OC)N(CC(=O)c2ccc(Cl)cc2)C1c1ccc(O)cc1 (stereo not given) | 42
CCOC(=O)C1=C(C)NC(OC)N(CC(=O)c2ccccc2)C1c1ccc(C)cc1 (stereo not given) | 42

system: Rattus norvegicus; experiment: Antihypertensive activity in Norwegian albino rat assessed as inhibition of DOCA salt-induced systolic blood pressure at 10 mg/kg, po after 120 mins by non-invasive tail-cuff method; type: functional; conditions: Artery, 2 h; in short: as §1

Structure (SMILES) | inhibition in vivo at 10 mg/kg [%]
CCOC(=O)C1=C(C)NC(OC)N(CC(=O)c2ccc(Cl)cc2)C1c1ccc(O)cc1 (stereo not given) | 23.1
CCOC(=O)C1=C(C)NC(OC)N(CC(=O)c2ccccc2)C1c1ccc(C)cc1 (stereo not given) | 17.4
